Screens as filed in PubChem.
The list is not random: actives were taken first. Their share in the collection is about 3.8%.
B2AR ag – agonists of human beta-2 adrenergic receptor inducing internalization | P07550 | Am2.2-beta2AR cells, FAP receptor internalization, flow cytometry | response, % (concentration not given with the values) | actives 0.43% (n = 340,000) | AID 504454;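 active = response above a set limit, near 3 SD of response in nonfluorescent compounds, cut at about 42% in these data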
Target sequence (P07550 whole entry, looked up): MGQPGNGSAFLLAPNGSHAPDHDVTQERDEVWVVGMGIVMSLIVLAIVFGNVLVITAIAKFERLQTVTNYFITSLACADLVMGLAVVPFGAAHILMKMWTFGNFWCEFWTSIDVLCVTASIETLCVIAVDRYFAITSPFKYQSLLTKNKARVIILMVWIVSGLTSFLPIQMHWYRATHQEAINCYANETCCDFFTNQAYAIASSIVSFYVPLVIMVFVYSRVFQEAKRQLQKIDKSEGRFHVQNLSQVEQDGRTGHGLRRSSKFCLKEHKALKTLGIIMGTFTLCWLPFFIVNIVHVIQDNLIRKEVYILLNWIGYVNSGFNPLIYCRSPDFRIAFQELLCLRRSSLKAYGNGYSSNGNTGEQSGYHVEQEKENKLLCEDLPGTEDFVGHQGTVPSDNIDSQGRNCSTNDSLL
V-ATPase pHluor – alters yeast V-ATPase proton transport. S. cerevisiae, pHLuorin cytosolic pH fluorescence. response, % at 10 µM. actives 0.37% (n = 350,000). AID 504577; in the data active = response mostly above about 7.3%, no sharp cut-off; inactive = mostly below about 5.4%; also: actives read high
Exocytosis inh – blocks lytic granule exocytosis | actives 0.66% (n = 360,000) | TALL-104 LAMP-1 surface exposure, flow cytometry; cells stimulated with thapsigargin and PMA | inhibition, % at 10 µM | AID 651702;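 active = inhibition above about 55%, limit read from the data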
rCAG binder – r(CAG) repeat RNA binding | TO-PRO-1 dye displacement fluorescence | inhibition, % at 3 µM | actives 1.3% (n = 370,000);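 active = inhibition above the plate cutoff, the mean of all test compounds on that plate plus 3 SD, cut at about 35% in these data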;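 also: 0% = DMSO alone and 100% = 100 µM mitoxantrone as full dye displacement; higher means more dye released from RNA so lower well fluorescence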
T cell HTS – T cell immune modulators affecting CD8 T cell-vesicle binding | 2C CD8+ T cell-vesicle binding, flow cytometry; active compounds read low | response (vesicle binding), % at 7 µM | actives 0.068% (n = 330,000);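 active = response, share of CD8 T cells binding vesicles, and their 90th percentile fluorescence all below set limits, cut at about 80% in these data, passing the limit was not always enough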;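 also: values below 100% mean blocked vesicle binding to the CD8+ T cells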
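Also added: QL9-peptide-loaded Drosophila micro-vesicles bearing Ld, ICAM-1 and B7-1; Test system: purified 2C TCR transgenic mouse naive CD8+ T cells; Measured by: cytometric PE anti-B7-1 and Alexa647 anti-CD8 signals after 1% paraformaldehyde fixation; Timing: binding step 1.5 h, 37 °C, antibody labelling 20 min, ice.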
MPTP inh – permeability transition pore inhibition. isolated mouse mitochondria, Ca2+ swelling absorbance, 30 min. inhibition, % at 10 µM. actives 1.4% (n = 360,000);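 active = inhibition of 50% or more, scaled per plate between neutral and stimulator controls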;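 also: 0% = DMSO wells given calcium and 100% = 1 mM EGTA wells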
* hit, by the source's call; i = inactive; x = no result given.

SMILES	B2AR ag	V-ATPase pHluor	Exocytosis inh	rCAG binder	T cell HTS	MPTP inh
CCc1cc(SC#N)cc(C)c1NC(=O)CCl	47*	-3	-2	7	261	1
CCCCNC(=O)O[C@@H]1C[C@H]2CCCC(=O)N3CC[C@@H](C1)[C@@H]23	-5	-1	1	-2	233	1
CC[C@H](C(=O)Nc1ccccc1N1CCCC1)c1ccccc1	x	x	x	2	x	x
C#CCOCCOCCOCCNc1nc(N2CCN(C(=O)[C@H](Cc3cc4ccccc4[nH]3)n3cc([C@@H](N)Cc4ccc(O)cc4)nn3)CC2)nc(N2CCN(C(=O)[C@H](Cc3cc4ccccc4[nH]3)n3cc([C@@H](N)CC(C)C)nn3)CC2)n1	73*	1	x	x	x	x
Cc1ccc(S(=O)(=O)Cc2cc(F)c([N+](=O)[O-])cc2[N+](=O)[O-])cc1	28	2	72*	x	101	0
Cc1c(/C=N/Nc2nc3ccccc3[nH]2)c2ccccc2n1C	12	5	85*	23	430	1
O=C(c1ccc(N2C(=O)C3CC=C(Cl)CC3C2=O)cc1)N1CCCCC1 (stereo not drawn)	2	0	-3	-1	0.0*	-1
O=C(CSc1nnc(SCc2ccccc2)s1)N/N=C/c1ccc(C(=O)O)cc1	-1	-2	-4	22	339	2
CN(C)c1ccc(-c2nc3ncc(Cl)cc3[nH]2)cc1	x	x	x	5	x	x
CCCCC(=O)N/N=C/c1ccc(Sc2cccc3cccnc23)o1	49*	-1	1	2	176	-1
CCS(=O)(=O)N1Cc2ccccc2CC1C(=O)N(C)Cc1ccc(OC)c(F)c1 (stereo not drawn)	-2	15*	29	-2	437	0
Cc1onc(-c2ccccc2)c1CNC(=O)Nc1ccc(F)cc1F	-7	1	2	0	304	8
COC(=O)[C@]12C[C@H](CC(=O)N3CCC(c4ccccc4)CC3)C(=O)N(Cc3cccc4ccccc34)C1=C[C@H](COCc1ccccc1)O[C@@H]2C	x	x	x	11	x	x
COc1ccc(-n2c(C)c(C(=O)O)c3cc(OC)c4ccccc4c32)cc1	15	-9	4	11	68	2
CC(=O)c1c(C)[nH]c(C(=O)CSc2nc3ccc(C)cc3[nH]2)c1C	-4	1	2	13	257	-1
O=C(/C=C1\NC2(CCCC2)Cc2ccccc21)N1CCOCC1	-3	-5	77*	0	397	7
CCOC(=O)c1c(-n2c(C)cc(C=O)c2C)sc2c1CCCC2	4	-4	4	-6	195	7
CCCCc1cc(=O)oc2cc(O)ccc12	-5	-2	-1	-1	428	3
COc1ccc(-n2c(SCC(=O)NC3CCCCCC3)nnc2-c2ccncc2)cc1	x	x	x	3	x	x
O=C(Nc1c(-c2ccccc2)nc2ncccn12)C1CC1	x	x	x	-1	x	x
Cc1ccc(C(=O)/C=C/c2ccc(-c3ccccc3[N+](=O)[O-])o2)cc1	5	10	48	21	219	1
CCOC(=O)c1c(NC(C)=O)sc2c(O)c(Br)cc(Br)c12	5	-2	7	44*	286	1
CCCC(=O)OCCNc1cc(SCc2ccco2)c2nonc2c1[N+](=O)[O-]	64*	-1	-4	19	i	0
COc1ccc(S(=O)(=O)N2CCCC2)cc1C(=O)N1CCCCC1	-1	-2	-4	-3	203	0
COc1cc(NC(=O)COc2cc3oc(=O)cc(C)c3cc2Cl)cc(OC)c1OC	46*	-1	-2	0	338	2
SMILES	B2AR ag	V-ATPase pHluor	Exocytosis inh	rCAG binder	T cell HTS	MPTP inh
COc1cc(/C=N/N=C(N)N)ccc1OCc1ccccc1Cl	54*	2	4	30	245	-3
C#CCOCCOCCOCCNc1nc(N2CCN(C(=O)[C@H](CCC(=O)O)n3cc([C@@H](N)CCCCN)nn3)CC2)nc(N2CCN(C(=O)[C@H](CCCCN)n3cc([C@@H](N)CC(N)=O)nn3)CC2)n1	-2	4	59*	4	464	0
CC1=CC2C(C(O)CC3(C)C2CC(C)C32OCOC23COCO3)C2(C)C/C(=C\O)C(=O)C=C12 (stereo not drawn)	27	3	72*	19	x	-1
COc1cc(/C=C/C(=O)c2ccc(NS(=O)(=O)c3ccc(C)cc3)cc2)ccc1OC(F)F	10	-1	-2	19	246	3
CCOC(=O)C1C(=O)NC(N2CCCCC2)=NC1c1ccco1 (stereo not drawn)	-3	15*	1	1	286	0
CC1CCC(C(C)C)C(OC(=O)C[n+]2cc(-c3ccc(Cl)cc3)n3c2CCC3)C1 (stereo not drawn)	-14	-1	64*	10	410	32
CCCCOc1ccc(C(=O)n2ccc3ccc(-c4ccc5ccn(Cc6ccccc6)c5c4)cc32)cc1	x	x	x	8	x	x
COc1cccc(NC(=O)Nc2ccc3nc(C)c(C)nc3c2)c1	7	6	6	15	73*	0
CCOC(=O)Nc1ccc(Oc2ccccc2)cc1	-15	1	0	-2	720	8
COc1ccc(NC(=S)NCc2ccccc2Cl)c(OC)c1	2	21*	13	-2	224	0
CCOC(=O)C1Nc2ccccc2C2C(O)C(O)CC12 (stereo not drawn)	-2	-3	3	43*	312	-2
CC1(C)CC(=O)C=C(Nc2ccccc2NC(=O)c2cc(F)ccc2F)C1	x	x	x	-2	x	x
COc1cc(CNCCc2ccc(S(N)(=O)=O)cc2)ccc1OCC(=O)N1CCCCC1	2	-3	-1	-3	79*	3
CN(CC(=O)Nc1ccc(F)cc1)C(=O)CSc1nc2ncc(Cl)cc2[nH]1	-4	74*	0	-1	432	-2
COc1ccc(-c2[nH]ncc2CNCCCSC)cc1F	-15	14*	8	-1	237	1
O=C(O)c1ccc2c(=O)n(-c3ccc(F)cc3)c(=S)[nH]c2c1	3	13*	5	0	83	-1
Cc1cccc(C)c1NC(=O)Nc1cccs1	7	-3	4	4	497	1
COc1ccc(CN2C(=O)[C@]3(NCCc4c3[nH]c3ccc(OC)cc43)c3cc(F)ccc32)cc1	x	x	x	6	x	x
CC1(C)Oc2ccc(C(=O)NC3CCCC3)cc2NC1=O	x	x	x	1	x	x
Cc1nnc(Sc2cc(NCCCO)c([N+](=O)[O-])c3nonc23)s1	43*	-6	11	-1	x	6
Nc1ccc(O)cc1C(=O)OCC(=O)c1ccc(C2CCCCC2)cc1	4	2	-4	51*	286	6
CC1CCCN(S(=O)(=O)c2ccc(NC(=O)C3CC(=O)N(c4ccccc4)C3)cc2)C1 (stereo not drawn)	-1	14*	7	4	322	0
O=C(O)CCCCCCCCCCCc1ccccc1	-1	1	-1	36*	110	-2
